Measured values as given in ChEMBL document CHEMBL1123516, “Substituted 1,3,4-thiadiazoles with anticonvulsant activity. 1. Hydrazines” (J Med Chem, 1986).

Legend:
Mus musculus [1] = assay: Anticonvulsant activity tested by maximal metrazole seizure (MMS) test in mouse after 1 hr of administration; format: functional
Summary of the method: (§1)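 Male BKW mice, 18-22 g, dosed orally with compound in 2% Tween 80/water. Metrazol 120 mg/kg ip was given 1 h after dosing. ED50 for block of hind limb tonic seizure was derived by Bliss probit analysis.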

Rattus norvegicus [2] = assay: Maximum percent fall in mean arterial blood pressure was evaluated by injecting 100 mg/kg perorally in DOCA hypertensive rats; format: functional; conditions: route oral
[3] = Neurotoxicity by performing a rotarod test in mouse after 1 hr of administration; format: toxicity, organism-based; conditions: in vivo
Summary of the method: (§2)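 Male BKW mice, 18-22 g, were pre-trained on a rotorod turning at 16 rpm (3 cm drum). They were dosed ip or po in 2% Tween 80/water and tested at timed intervals. TD50, the dose at which 50% fell off the rod, was derived by probit analysis.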

Mus musculus [4] = assay: Anticonvulsant activity tested by maximal electroshock test (MES) in mouse after 1 hr of administration; format: functional
Summary of the method: (§3)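 Male BKW mice (LACA origin), 18-22 g, dosed ip or po with compound dissolved or suspended in 2% Tween 80 in distilled water. Readout was block of hind limb tonic seizure. ED50 was derived by probit analysis using the computerized Bliss method.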

[5] = Neurotoxicity by a rotarod test in mouse after 1 hr of administration; format: toxicity, organism-based; conditions: in vivo; summary of the method: as §2
[6] = Neurotoxicity by performing a rotarod in mouse after 1 hr of administration; format: toxicity, organism-based; conditions: in vivo; summary of the method: as §2
[7] = Protective index (rat) was from the ratio of plasma concentration at which side effects occur by plasma concentration at which anticonvulsant activity occur.; format: functional
Summary of the method: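 Rat plasma drug concentration at rotorod impairment was divided by the plasma concentration at MES anticonvulsant activity. Both were measured by HPLC-UV in plasma from dosed rats.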

Mus musculus [8] = assay: Inhibition of hind limb tonus was tested at time of peak effect by maximal electroshock test (MES) in mouse on intraperitoneal administration of compound; format: functional; conditions: Hindlimb, ip; summary of the method: as §3
Rattus norvegicus [9] = assay: Inhibition of hind limb tonus was tested by maximal metrazole seizure test after 4 hr of peroral administration in rats; format: functional; conditions: Hindlimb, po
Summary of the method: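 Rats received the anticonvulsant orally, then metrazol (leptazol) 80 mg/kg iv, following Desmedt et al. The endpoint was block of the hind limb tonic seizure. ED50 was the dose protecting 50% of animals, by probit analysis (Bliss computerized method), with limits.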

Rattus norvegicus [10] = assay: Inhibition of hind limb tonus was tested by maximal metrazole seizure test after 1 hr of peroral administration in rats; format: functional; conditions: Hindlimb, po
Summary of the method: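 Rats were dosed orally, then given metrazol (leptazol) 80 mg/kg iv 1 h later, following the Desmedt method. The endpoint was hind limb tonic seizure, with ED50 by probit analysis.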

Rattus norvegicus [11] = assay: Inhibition of hind limb tonus was tested at time of peak effect by maximal electroshock test (MES) on intraperitoneal administration of compound in rats; format: functional; conditions: Hindlimb, ip
Rattus norvegicus [12] = assay: Inhibition of hind limb tonus was tested by maximal electroshock test (MES) in rat 1 hr after peroral dosing; format: functional; conditions: Hindlimb, po
Mus musculus [13] = assay: Inhibition of hind limb tonus was tested by maximal electroshock test (MES) in mouse after 1 hr of peroral administration of compound; format: functional; conditions: Hindlimb, po; summary of the method: as §3
Rattus norvegicus [14] = assay: Inhibition of hind limb tonus was tested by maximal electroshock test (MES) in rat after 4 hr of peroral administration; format: functional; conditions: Hindlimb, po
Mus musculus [15] = assay: Inhibition of hind limb tonus was tested at time of peak effect by maximal metrazole seizure (MMS) test administered intraperitoneally in mouse; format: organism-based; conditions: Hindlimb, ip
Summary of the method: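 Male BKW mice (18-22 g) received compound intraperitoneally in 2% aqueous Tween 80 and were challenged with metrazol 120 mg/kg ip at the time of peak effect. ED50 for block of hind limb tonic seizure in 50% of mice was obtained by probit analysis.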

Mus musculus [16] = assay: Inhibition of hind limb tonus was tested by performing a maximal metrazole seizure (MMS) test in mouse after 1 hr of peroral administration of compound; conditions: Hindlimb, po
Rattus norvegicus [17] = organism: Rattus norvegicus; assay: Plasma concentration was determined in rat maximal electroshock test; format: functional, organism-based
Summary of the method: (§4)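 Groups of six rats received compound suspended in 2% Tween 80/water (0.5 mL/100 g) ip or po. Blood was drawn by cardiac puncture into heparin at various times. Plasma was extracted and assayed by HPLC-UV on an ODS column with 1% acetic acid/methanol/0.1% aqueous ammonium acetate (45:55).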

Rattus norvegicus [18] = assay: Inhibition of hind limb tonus was tested by maximal metrazole seizure test after 4 hr of peroral administration; format: functional; conditions: Hindlimb, po
Rattus norvegicus [19] = assay: Inhibition of hind limb tonus was tested by maximal metrazole seizure test after 1 hr of peroral administration of compound; format: functional; conditions: Hindlimb, po
Rattus norvegicus [20] = assay: Inhibition of hind limb tonus was tested by maximal electroshock test (MES) in rat after 1 hr of peroral administration; format: functional; conditions: Hindlimb, po
Rattus norvegicus [21] = organism: Rattus norvegicus; assay: Plasma concentration in rat rotarod test.; format: functional, organism-based; summary of the method: as §4
[22] = Effect of compound on mouse motor performance was studied by performing a rotarod test in mouse dosing intraperitoneally at time of peak effect.; format: ADME, organism-based; conditions: in vivo, ip; summary of the method: as §2
[23] = Effect of compound on mouse motor performance was tested by rotarod test after 1 hr of peroral administration; format: ADME, organism-based; conditions: in vivo, po; summary of the method: as §2
Mus musculus [24] = assay: Inhibition of hind limb tonus was tested by maximal metrazole seizure (MMS) test in mouse after 1 hr of peroral administration; format: functional; conditions: Hindlimb, po; summary of the method: as §1
Rattus norvegicus [25] = assay: Inhibition of hind limb tonus was tested at time of peak effect by maximal electroshock test (MES) in rat on intraperitoneal administration of compound; format: functional; conditions: Hindlimb, ip
Summary of the method: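 Rats received compound intraperitoneally and were tested at the time of peak effect. ED50 was the dose blocking hind limb tonic seizure in 50% of animals, derived by probit analysis using the Bliss computerized method (Finney).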

[26] = Effect of compound on mouse motor performance was tested by rotarod test administered intraperitoneally; format: ADME, organism-based; conditions: in vivo, ip
Summary of the method: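 Male BKW mice (18-22 g) were pre-trained on a 16 rpm rotorod with a 3 cm drum. Drug was injected intraperitoneally as a solution or suspension in 2% aqueous Tween 80, and mice were tested at the time of peak effect. TD50 was the dose making 50% of trained animals fall off, calculated by probit analysis.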

[27] = Effect of compound on mouse motor performance was tested by performing a rotarod test after 1 hr of peroral administration; format: ADME, organism-based; conditions: in vivo, po
Summary of the method: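 Male BKW mice (LACA origin, 18-22 g) were pre-trained on a rotorod at 16 rpm with a 3 cm drum. Compound was given orally in 2% Tween 80 in water, and mice were tested 1 h later. TD50 was the dose at which 50% fell off, derived by probit analysis.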

Mus musculus [28] = assay: Anticonvulsant activity was assessed by performing maximal electroshock test (MES) 1 hr after dosing, in mouse.; format: functional; summary of the method: as §3

SMILES | ED50 (Mus musculus [1]) [mg/kg] | TD50 at 1 h [3] [mg/kg] | ED50 (Mus musculus [4]) [mg/kg] | further results
Cl.NNc1nnc(-c2ccccc2Cl)s1 | 25 | > 568 | 70 | Decrease in blood pressure (Rattus norvegicus [2]): 21%
CNN(Cc1ccccc1)c1nnc(-c2ccccc2C)s1.Cl | 93 | 341 | 109 | 
CCCCCCOc1ccccc1-c1nnc(N(C)N)s1.Cl | 27 | ~160 | 26 | 
CC(C)N(N)c1nnc(-c2ccccc2Cl)s1 | > 100 | > 800 | 54 | 
CCCCCCOc1ccccc1-c1nnc(NN)s1.Cl | 33 |  | 20 | Decrease in blood pressure (Rattus norvegicus [2]): 10%; TD50 at 1 h [5]: > 150 mg/kg
Cc1ccccc1-c1nnc(N(N)Cc2ccccc2)s1 | 44 | > 200 | 27 | 
Cc1ccccc1-c1nnc(N(C)N)s1.Cl | 41 | 108 | 75 | Decrease in blood pressure (Rattus norvegicus [2]): 29%
Cc1ccccc1-c1nnc(NN)s1.Cl | 30 | 55 | > 100 | Decrease in blood pressure (Rattus norvegicus [2]): 63%
COCN(N)c1nnc(-c2ccccc2Cl)s1 | 60 |  | 50 | TD50 at 1 h [6]: 80 mg/kg
O=C1NC(=O)C(c2ccccc2)(c2ccccc2)N1 [PHENYTOIN] |  |  |  | PI [7]: 5.17; ED50 (Mus musculus [8]): 8 mg/kg; ED50 (Rattus norvegicus [9]): 20 mg/kg; ED50 (Rattus norvegicus [10]): 12 mg/kg; ED50 (Rattus norvegicus [11]): 14 mg/kg; ED50 (Rattus norvegicus [12]): 14 mg/kg; ED50 (Mus musculus [13]): 8 mg/kg; ED50 (Rattus norvegicus [14]): 26 mg/kg; ED50 (Mus musculus [15]): 12 mg/kg; ED50 (Mus musculus [16]): 8 mg/kg
CNN(C)c1nnc(-c2ccccc2C)s1 | 23 | 72 | 10 | 
Cl.NNc1nnc(-c2ccccc2-c2ccccc2)s1 | 33 | 627 | 28 | Decrease in blood pressure (Rattus norvegicus [2]): 18%
Cc1ccccc1-c1nnc(N(N)c2ccccc2)s1 | > 100 | > 400 | > 100 | 
Cc1ccccc1-c1nnc(N(C)N(C)C)s1 | 68 | 167 | 25 | 
CNN(C)c1nnc(-c2ccccc2Cl)s1 | 25 | 106 | 43 | 
CN(N)c1nnc(-c2ccccc2Cl)s1.Cl | 41 | 136 | 20 | 
CN(N)c1nnc(Cc2ccccc2)s1.Cl | 25 | 280 | 11 | 
CC(C)NNc1nnc(-c2ccccc2Cl)s1 | 50 | 200 | 50 | 
Cc1ccccc1-c1nnc(NNC(C)C)s1 | 54 | 449 | 83 | 
CN(N)c1nnc(-c2ccccc2-c2ccccc2)s1 |  |  |  | Concentration (Rattus norvegicus [17]): 11.1 µg/mL; PI [7]: 5.14; ED50 (Mus musculus [8]): 17 mg/kg; ED50 (Rattus norvegicus [18]): 13 mg/kg; ED50 (Rattus norvegicus [19]): 13 mg/kg; ED50 (Rattus norvegicus [11]): 6 mg/kg; ED50 (Rattus norvegicus [20]): 16 mg/kg; ED50 (Mus musculus [13]): 18 mg/kg; Concentration (Rattus norvegicus [21]): 57 µg/mL; TD50 [22]: 93 mg/kg; ED50 (Rattus norvegicus [14]): 11 mg/kg; TD50 at 1 h [23]: > 1000 mg/kg; ED50 (Mus musculus [24]): 27 mg/kg
CCC1(c2ccccc2)C(=O)NC(=O)NC1=O [PHENOBARBITAL] |  |  |  | PI [7]: 2.42; ED50 (Mus musculus [8]): 18 mg/kg; ED50 (Rattus norvegicus [18]): 5 mg/kg; ED50 (Rattus norvegicus [25]): 3 mg/kg; ED50 (Rattus norvegicus [19]): 4 mg/kg; ED50 (Rattus norvegicus [20]): 9 mg/kg; TD50 [26]: 86 mg/kg; ED50 (Mus musculus [13]): 12 mg/kg; TD50 at 1 h [27]: 68 mg/kg; ED50 (Rattus norvegicus [14]): 3 mg/kg; ED50 (Mus musculus [24]): 4 mg/kg; ED50 (Mus musculus [15]): 6 mg/kg
CC(C)NN(C)c1nnc(-c2ccccc2Cl)s1.Cl | 30 | 71 | 16 | 
CN(N)c1nnc(-c2ccccc2Oc2ccccc2)s1.Cl | 33 | < 400 | 33 | 
CN(C)N(C)c1nnc(-c2ccccc2Cl)s1.Cl | > 100 | 347 | 53 | 
Cc1ccccc1-c1nnc(NN(C)C)s1.Cl | > 100 | > 250 | 60 | 
CN(N)c1nnc(CCc2ccccc2)s1.Cl | 49 | 317 | 51 | 
CN(C)N(C)c1nnc(-c2ccccc2-c2ccccc2)s1.Cl | 73 | > 800 |  | ED50 (Mus musculus [28]): 63 mg/kg
NC(=O)N1c2ccccc2C=Cc2ccccc21 [CARBAMAZEPINE] |  |  |  | PI [7]: 2.51; ED50 (Mus musculus [8]): 6 mg/kg; ED50 (Rattus norvegicus [18]): 5 mg/kg; ED50 (Rattus norvegicus [19]): 3 mg/kg; ED50 (Rattus norvegicus [11]): 2 mg/kg; ED50 (Rattus norvegicus [20]): 4 mg/kg; ED50 (Mus musculus [13]): 20 mg/kg; ED50 (Rattus norvegicus [14]): 7 mg/kg; ED50 (Mus musculus [24]): 11 mg/kg
CC(C)N(c1nnc(-c2ccccc2Cl)s1)N(C)C.Cl | > 200 |  | 116 | 
